Rows were chosen to be rich in hits. Some 5.1% of all compounds tested hit in one or more screens of this group.
STAT1 inh – STAT1 signaling inhibitors, primary screen, cell-based, HTS, luciferase reporter. NIH 3T3 STAT1-luciferase reporter, IFN-gamma, luminescence. inhibition, % at 5.5 µM. 0.35% of 200,000 active. AID 920, 2007;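 active means inhibition above a set limit, the mean inhibition across all tested compounds plus 3 SD, cut at about 34% in these data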
STAT1 act – STAT1 signaling activators, primary screen, cell-based, HTS, luciferase reporter | activation (% of control), % at 5.5 µM | 2.6% of 200,000 active | AID 932, 2007 | NIH 3T3 STAT1-luciferase reporter, IFN-gamma, luminescence; 100% = IFN-gamma alone, no compound;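 active means activation above the screen-wide mean activation plus 3 SD, cut at about 130% in these data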
APP 5'UTR act – activators of APP 5'UTR luciferase reporter, primary screen, SH-SY5Y cells. activation, % at 2 µM. AID 1276, 2008. 1% of 190,000 active. SH-SY5Y APP 5'UTR luciferase reporter, luminescence; zero percent = DMSO vehicle wells;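 active means activation above a set limit, based on mean plus 3 SD of controls, cut at about 140% in these data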
STAT3 activator – IL-6 driven STAT3 reporter potentiators, primary screen, U3A cells, luciferase, luminescence, MLSCN library; 0.91% of 190,000 active; activation (% of control), % at 5.6 µM; IL-6 STAT3-luciferase reporter; 100% = signal with IL-6 EC80 alone; AID 871, 2007;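 active means activation above the screen-wide mean of compound activation plus 3 SD, cut at about 130% in these data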
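Test system: STAT3-luciferase reporter U3A cells; Detection: reporter luminescence signal; Times: 1 h compound pre-exposure, 6 h IL-6 stimulation, 37 °C; Benchmarks: IL-6-only high control; Also added: IL-6 stimulus at 33 ng/mL final.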
NF-kB expr up – activators of NF-kB expression in neurons, primary screen, cell-based, HTS; 1.6% of 190,000 active; human neuronal cells, NF-kB reporter expression; active compounds read high; fold change at 12.5 µM; in the data active means fold change above about 3.3
STAT3 blocker – IL-6 driven STAT3 reporter inhibitors, primary screen, U3A cells, luciferase, luminescence, MLSCN library. IL-6 STAT3-luciferase reporter; host cell line lacks STAT1. inhibition, % at 5.5 µM. 0.89% of 190,000 active;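 active means inhibition above the mean inhibition across all screened compounds plus 3 SD, cut at about 44% in these data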
STAT1 activ conf – STAT1 signaling activators, confirmation, cell-based, HTS, luciferase reporter; AID 1262, 2008; activation (% of control), % at 5.7 µM; 97% of 1,200 active; shares compounds with STAT1 act; NIH 3T3 STAT1-luciferase reporter, IFN-gamma potentiation, luminescence; 100% = IFN-gamma EC80 alone, no compound;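 active means activation above a set limit carried over from the earlier primary STAT1 screen, cut at about 140% in these data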
NFkB act – NF-kB reporter activators, TNF-alpha stimulated, counter-screen for STAT1 activator project, cell-based, HEK293T, luciferase luminescence; shares compounds with STAT1 act; 100% = TNF-alpha with vehicle only; activation (% of control), % at 5.7 µM; 43% of 1,200 active;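 active means activation above the mean of solvent-only control wells plus 3 SD, set per campaign, cut at about 130% in these data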;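 further: TNF-alpha given at a submaximal dose yielding about 80% of full reporter signal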
STAT3 act 2 – STAT3 reporter activation by STAT1 hits, confirmation, counter-screen for STAT1 activator project, U3A cells, luciferase, luminescence; shares compounds with STAT1 act; IL-6; cells lack STAT1; 100 = IL-6 alone, no compound effect; activation (% of control), % at 5.7 µM; 46% of 1,200 active;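 active means activation above the solvent-only control well mean plus 3 SD, set per plate batch, cut at about 110% in these data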;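 further: higher means more STAT3 reporter activation so hits are non-selective activators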
A number is an active result; n = inactive; x = no result shown.

SMILES	STAT1 inh	STAT1 act	APP 5'UTR act	STAT3 activator	NF-kB expr up	STAT3 blocker	STAT1 activ conf	NFkB act	STAT3 act 2
Fc1cccc2sc(Nc3nc4cc5c(cc4s3)OCO5)nc12	n	175	139	n	3.5	n	213	141	125
C/C(N)=C(/C#N)C(=O)COC(=O)CNS(=O)(=O)c1c(F)cccc1F	n	n	n	n	n	n	x	x	x
O=C(Nc1cccc(O)c1)c1cnn2cccnc12	n	n	x	n	n	n	x	x	x
COc1ccc(-c2nnc(SCc3c(C)noc3C)o2)cc1	n	n	n	n	n	n	x	x	x
O=C(Nc1ccc2nsnc2c1)c1ccc2c(c1)OCO2	n	154	150	n	7	n	214	n	n
Nc1cccn2c(-c3ccc(Cl)c(Cl)c3)cnc12	n	151	211	n	12	n	n	n	159
c1ccc(CNc2ccc3ccccc3n2)nc1	n	153	162	n	4.7	n	200	n	n
CSc1nc2ccc(NS(=O)(=O)c3ccc4c(c3)OCCO4)cc2s1	n	n	n	n	n	n	x	x	x
CC(=O)c1cccc(NC(=S)NC(=O)c2cccc(C)c2)c1	n	157	n	n	3.7	n	178	n	n
O=C(Cn1cnc2sc(-c3ccccc3)cc2c1=O)N1CCOCC1	n	n	n	n	n	n	x	x	x
Nc1c(Cl)ncnc1N/N=C/c1ccccn1	n	n	n	n	n	n	x	x	x
CCN(CC)S(=O)(=O)c1ccc(NC(=O)COC(=O)c2ccc(-n3nc(C)cc3C)cc2)cc1	n	n	n	n	n	n	x	x	x
C=CCNC(=O)c1cc2c(C(F)(F)F)nn(C)c2s1	n	n	n	n	n	n	x	x	x
Cc1ccc2cc(CCNC(=O)c3cccs3)c(=O)[nH]c2c1C	n	165	n	n	4	n	187	135	n
Cn1ccs/c1=N\C(=O)Nc1cccc(Cl)c1	n	156	n	n	3.7	n	184	134	n
OC1CCN(c2c3c(nc4cc(-c5ccc(F)cc5)nn24)CCC3)CC1	n	n	n	n	n	n	x	x	x
Cc1cc(C(=O)Nc2ccc3c(c2)OCO3)cs1	n	157	178	n	4.5	n	168	n	119
Cn1cccc1C(=O)C(=O)Nc1ccc(F)c(F)c1	n	154	139	n	5.2	n	193	n	n
CCS(=O)(=O)N1Cc2ccccc2CC1C(=O)Nc1nc2ccccc2s1 (stereo not given)	n	174	210	n	n	n	230	n	119
CCOC(=O)c1ccccc1N/C=C/C(=O)c1ccccc1	n	n	n	n	x	n	x	x	x
COc1ccc2c(c1)CC/C2=N\OC(=O)c1ccccc1C	n	159	153	n	5.9	n	182	134	n
O=C(Nc1ccc(-c2nc3ncccc3o2)cc1)c1ccco1	n	160	n	n	n	n	173	n	n
